# Source: ChEMBL document CHEMBL1148817, “Synthesis and radioligand binding studies of bis-isoquinolinium derivatives as small conductance Ca(2+)-activated K(+) channel blockers” (J Med Chem, 2007)
# Assays:
# [1] = molecular target: T1, Small conductance calcium-activated potassium channel (Rattus norvegicus, UniProt P70604+P70606+P70605); assay: Displacement of [125I]apamin from SK channel in Wistar rat cortex
# Summary of the method: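 Rat cortex synaptosomes (0.2 mg protein/mL) incubated 1 h at 0 °C with 10 pM 125I-apamin and eight drug concentrations (10-4.5 to 10^-8 M) in 10 mM Tris-HCl pH 7.5, 5.4 mM KCl, 0.1% BSA. Nonspecific binding defined with 0.1 µM unlabeled apamin. Filtration on PEI-coated GF/C filters, scintillation counting, curve fitting.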
# [2] = molecular target: Small conductance calcium-activated potassium channel (Rattus norvegicus) (UniProt P70604+P70606+P70605); assay: Displacement of [125I]apamin from SK channel in Wistar rat cortex at 10 uM
# [3] = molecular target: T1, Small conductance calcium-activated potassium channel; assay: Blockade of SK channel in Wistar rat brain assessed as inhibition of apamin-sensitive after-hyperpolarisation
# Summary of the method: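 Apamin-sensitive AHP area (mV s) measured as percent reduction, normalized to block by 300 nM apamin; four sweeps averaged. IC50 from Hill equation fit; mean ± SD, n = 3.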
Ki [1] [nM],Activity [2] [%],IC50 [3] [nM],SMILES
163,> 58,,COc1cc2cc[n+](C)c(Cc3ccc(Cc4c5cc(OC)c(OC)cc5cc[n+]4C)cc3)c2cc1OC.[I-].[I-]
33,> 58,3800,COc1cc2cc[n+](C)c(Cc3ccccc3Cc3c4cc(OC)c(OC)cc4cc[n+]3C)c2cc1OC.[I-].[I-]
90,> 58,,COc1cc2cc[n+](C)c(CCCc3c4c(OC)c(OC)c(OC)cc4cc[n+]3C)c2c(OC)c1OC.[I-].[I-]
196,> 58,,COc1cc2cc[n+](C)c(CCCc3c4cc(OC)c(OC)cc4cc[n+]3C)c2cc1OC.[I-].[I-]
150,> 58,,COc1cc2cc[n+](C)c(CCCCCc3c4cc(OC)c(OC)cc4cc[n+]3C)c2cc1OC.[I-].[I-]
1687,> 58,,C[n+]1ccc2ccccc2c1CCCc1c2ccccc2cc[n+]1C.[I-].[I-]
106,> 58,,COc1cc2cc[n+](C)c(Cc3cccc(Cc4c5cc(OC)c(OC)cc5cc[n+]4C)c3)c2cc1OC.[I-].[I-]

# The next lines start with the molecule.
SMILES,Ki [1] [nM],Activity [2] [%],IC50 [3] [nM]
COc1cc2cc[n+](C)c(Cc3ccc(Cc4c5c(OC)c(OC)c(OC)cc5cc[n+]4C)cc3)c2c(OC)c1OC.[I-].[I-],280,> 58,
COc1ccc(C[C@H]2c3cc(OC)c(OC)cc3CC[N+]2(C)C)cc1OC.[I-] [LAUDANOSINE METHIODIDE],,> 58,15000
C[n+]1ccc2ccccc2c1Cc1ccccc1Cc1c2ccccc2cc[n+]1C.[I-].[I-],438,> 58,
C[n+]1ccc2ccccc2c1Cc1ccc(Cc2c3ccccc3cc[n+]2C)cc1.[I-].[I-],1103,> 58,
C[n+]1ccc2ccccc2c1CCCCCc1c2ccccc2cc[n+]1C.[I-].[I-],1465,> 58,
COc1cc2cc[n+](C)c(Cc3ccccc3Cc3c4c(OC)c(OC)c(OC)cc4cc[n+]3C)c2c(OC)c1OC.[I-].[I-],35,> 58,4100
COc1cc2cc[n+](C)c(Cc3cccc(Cc4c5c(OC)c(OC)c(OC)cc5cc[n+]4C)c3)c2c(OC)c1OC.[I-].[I-],23,> 58,2400
C[n+]1ccc2ccccc2c1Cc1cccc(Cc2c3ccccc3cc[n+]2C)c1.[I-].[I-],132,> 58,
COc1cc2cc[n+](C)c(CCCCc3c4c(OC)c(OC)c(OC)cc4cc[n+]3C)c2c(OC)c1OC.[I-].[I-],42,> 58,4400
COc1cc2cc[n+](C)c(CCCCc3c4cc(OC)c(OC)cc4cc[n+]3C)c2cc1OC.[I-].[I-],164,> 58,
C[n+]1ccc2ccccc2c1CCCCc1c2ccccc2cc[n+]1C.[I-].[I-],1962,> 58,
Cc1cc(N)c2ccccc2[n+]1CCCCCCCCCC[n+]1c(C)cc(N)c2ccccc21.[Cl-].[Cl-] [DEQUALINIUM CHLORIDE],221,> 58,
